# Measured values reported in ChEMBL document CHEMBL3351841, “Differential modes of peptide binding onto replicative sliding clamps from various bacterial origins” (J Med Chem, 2014).
# Where a SMILES comes first, the peptide text is derived from it. [ ]: non-standard residue; d: D form. Phe(3,4-Cl2) = N[C@@H](Cc1ccc(Cl)c(Cl)c1)C(=O)O; Cha = N[C@@H](CC1CCCCC1)C(=O)O
# How the values were obtained:
# [1] = system: Escherichia coli; experiment: Binding affinity to Escherichia coli DNA sliding clamp protein expressed in Escherichia coli BL21(DE3) pLys assessed as association constant at 25 degC by SPR assay
# Summary of the method: (§1)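 Biacore SPR at 25 °C in 10 mM Hepes pH 7.4, 0.15 M NaCl, 3 mM EDTA. The E. coli Pol IV C-terminal heptamer (P1) was immobilized, and the clamp (Ni-NTA then MonoQ purified) was injected at 0.125–2 μM at 50 μL/min. After background subtraction, data were fit to a 1:1 Langmuir model to give KA.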
# [2] = Binding affinity to Escherichia coli DNA sliding clamp protein expressed in Escherichia coli BL21(DE3) pLys at 25 degC by SPR assay
# Summary of the method: (§2)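 Competition SPR at 25 °C in Hepes 10 mM pH 7.4, 0.15 M NaCl, 3 mM EDTA. Clamp (0.25 μM) was preincubated with challenger peptide (1.5 nM to 100 μM), then injected over a chip carrying immobilized P1 peptide (Pol IV C-terminal heptamer). IC50 was taken from inhibition of clamp/P1 binding.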
# [3] = system: Pseudomonas aeruginosa; experiment: Binding affinity to Pseudomonas aeruginosa DNA sliding clamp protein expressed in Escherichia coli BL21(DE3) pLys assessed as association constant at 25 degC by SPR assay; summary of the method: as §1
# [4] = Binding affinity to Pseudomonas aeruginosa DNA sliding clamp protein expressed in Escherichia coli BL21(DE3) pLys at 25 degC by SPR assay; summary of the method: as §2
# [5] = system: Mycobacterium tuberculosis; experiment: Binding affinity to Mycobacterium tuberculosis DNA sliding clamp protein expressed in Escherichia coli BL21(DE3) pLys assessed as association constant at 25 degC by SPR assay
# Summary of the method: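 Direct SPR binding at 25 °C in 10 mM Hepes pH 7.4, 0.15 M NaCl, 3 mM EDTA. Ni-NTA/MonoQ-purified clamp (0.125−2 μM) injected at 50 μL/min over immobilized P1, the E. coli Pol IV C-terminal heptamer. Background subtracted; 1:1 Langmuir fit gives KA.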
# [6] = Binding affinity to Mycobacterium tuberculosis DNA sliding clamp protein expressed in Escherichia coli BL21(DE3) pLys at 25 degC by SPR assay
# Summary of the method: (§3)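 SPR competition at 25 °C in Hepes 10 mM pH 7.4, 0.15 M NaCl, 3 mM EDTA. Clamp (0.25 μM) preincubated with challenger peptide (1.5 nM to 100 μM), then injected over a chip loaded with P1 peptide. IC50 taken from inhibition of clamp/P1 binding; at least three independent experiments.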
# [7] = system: Bacillus subtilis; experiment: Binding affinity to Bacillus subtilis DNA sliding clamp protein expressed in Escherichia coli BL21(DE3) pLys assessed as association constant at 25 degC by SPR assay; summary of the method: as §1
# [8] = Binding affinity to Bacillus subtilis DNA sliding clamp protein expressed in Escherichia coli BL21(DE3) pLys at 25 degC by SPR assay; summary of the method: as §2
# [9] = system: Staphylococcus aureus; experiment: Binding affinity to Staphylococcus aureus DNA sliding clamp protein expressed in Escherichia coli BL21(DE3) pLys assessed as association constant at 25 degC by SPR assay; summary of the method: as §1
# [10] = Binding affinity to Staphylococcus aureus DNA sliding clamp protein expressed in Escherichia coli BL21(DE3) pLys at 25 degC by SPR assay; summary of the method: as §2
# [11] = Binding affinity to Escherichia coli DNA sliding clamp protein expressed in Escherichia coli BL21(DE3) pLys by SPR assay; summary of the method: as §2
# [12] = Binding affinity to Escherichia coli DNA sliding clamp protein expressed in Escherichia coli BL21(DE3) pLys at 25 degC by ITC assay
# Summary of the method: (§4)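 iTC200 calorimetry at 25 °C. Peptide (200–600 μM) was titrated in 2 μL injections into clamp (20–60 μM), with peptide/SC ratio 10, in 10 mM Hepes pH 7.4, 0.15 M NaCl, 3 mM EDTA. Data were corrected against peptide-into-buffer controls and fit for N, KD, ΔH and ΔS. At least two experiments.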
# [13] = Binding affinity to Pseudomonas aeruginosa DNA sliding clamp protein expressed in Escherichia coli BL21(DE3) pLys by SPR assay; summary of the method: as §2
# [14] = Binding affinity to Pseudomonas aeruginosa DNA sliding clamp protein expressed in Escherichia coli BL21(DE3) pLys at 25 degC by ITC assay
# Summary of the method: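 His-tagged P. aeruginosa (PAO1) dnaN clamp from pET-15b, IPTG 0.1 mM at 28 °C overnight; Ni-NTA then MonoQ purified, ultracentrifuged. Peptide (200–600 μM) titrated in 2 μL injections into clamp (20–60 μM), peptide/clamp ratio 10, in 10 mM Hepes pH 7.4, 0.15 M NaCl, 3 mM EDTA. Heat of peptide into buffer subtracted; KD, N, ΔH, ΔS fitted; at least two runs.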
# [15] = Binding affinity to Mycobacterium tuberculosis DNA sliding clamp protein expressed in Escherichia coli BL21(DE3) pLys by SPR assay; summary of the method: as §3
# [16] = Binding affinity to Mycobacterium tuberculosis DNA sliding clamp protein expressed in Escherichia coli BL21(DE3) pLys at 25 degC by ITC assay
# Summary of the method: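 ITC at 25 °C. Peptide (200−600 μM) titrated in 2 μL injections into clamp (20−60 μM) at a peptide/clamp ratio of 10, in 10 mM Hepes pH 7.4, 0.15 M NaCl, 3 mM EDTA. Corrected using peptide-into-buffer controls. N, KD, ΔH and ΔS fitted; at least two experiments.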
# [17] = Binding affinity to Bacillus subtilis DNA sliding clamp protein expressed in Escherichia coli BL21(DE3) pLys by SPR assay; summary of the method: as §2
# [18] = Binding affinity to Staphylococcus aureus DNA sliding clamp protein expressed in Escherichia coli BL21(DE3) pLys by SPR assay; summary of the method: as §2
# [19] = Binding affinity to Pseudomonas aeruginosa DNA sliding clamp protein expressed in Escherichia coli BL21(DE3) pLys at 30 degC by ITC assay
# Summary of the method: (§5)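 ITC at 30 °C. Peptide (200–600 μM) was injected stepwise (2 μL) into clamp solution (20–60 μM), with peptide/SC ratio 10, in Hepes 10 mM pH 7.4, NaCl 0.15 M, EDTA 3 mM. Peptide-into-buffer controls were subtracted, and N, KD, ΔH and ΔS were derived. Performed at least twice.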
# [20] = Binding affinity to Bacillus subtilis DNA sliding clamp protein expressed in Escherichia coli BL21(DE3) pLys at 30 degC by ITC assay; summary of the method: as §5
# [21] = Binding affinity to Bacillus subtilis DNA sliding clamp protein expressed in Escherichia coli BL21(DE3) pLys at 25 degC by ITC assay; summary of the method: as §4
# [22] = Binding affinity to Staphylococcus aureus DNA sliding clamp protein expressed in Escherichia coli BL21(DE3) pLys at 30 degC by ITC assay; summary of the method: as §5
# [23] = Binding affinity to Escherichia coli DNA sliding clamp protein expressed in Escherichia coli BL21(DE3) pLys at 30 degC by ITC assay; summary of the method: as §5
compound,measurement,setting,value
H-RQLVLGL-OH,KA,[1],4.2 ×10⁶ /M
same,Kd,[2],230 nM
same,KA,[3],1.7 ×10⁶ /M
same,Kd,[4],580 nM
same,KA,[5],4.6 ×10⁶ /M
same,Kd,[6],240 nM
same,KA,[7],3.5 ×10⁶ /M
same,Kd,[8],290 nM
same,KA,[9],4.1 ×10⁶ /M
same,Kd,[10],250 nM
"CC(=O)N[C@@H](CCC(N)=O)C(=O)N[C@@H](CC1CCCCC1)C(=O)N[C@@H](CC(=O)O)C(=O)N[C@@H](CC(C)C)C(=O)N[C@@H](Cc1ccc(Cl)c(Cl)c1)C(=O)O (Ac-Q[Cha]DL[Phe(3,4-Cl2)]-OH)",IC50,[11],80 nM
same,Kd,[12],50 nM
same,IC50,[13],140 nM
same,Kd,[14],99 nM
same,IC50,[15],850 nM
same,Kd,[16],750 nM
same,IC50,[17],Not Active
same,IC50,[18],Not Active
CC(=O)N[C@@H](CCC(N)=O)C(=O)N[C@@H](CC1CCCCC1)C(=O)N[C@@H](CC(=O)O)C(=O)N[C@@H](CC(C)C)C(=O)N[C@@H](Cc1ccccc1)C(=O)O (Ac-Q[Cha]DLF-OH),IC50,[11],170 nM
same,Kd,[12],230 nM
same,Kd,[19],640 nM
same,IC50,[17]; read-out: IC50,2100 nM
same,Kd,[20],8200 nM
same,Kd,[21],12300 nM
same,IC50,[18]; read-out: IC50,1540 nM
same,Kd,[22],29000 nM
same,Kd,[23],1000 nM
